Measurements from ChEMBL document CHEMBL1795267, “Synthesis of enantiomerically pure D- and L-bicyclo[3.1.0]hexenyl carbanucleosides and their antiviral evaluation” (Bioorg Med Chem, 2011).
≈ marks a conversion by molar mass, not a printed value. Calls of active or inactive are those of the source. No cut-off for these calls is given here.

Experiments:
MT4 = experiment: Toxicity against human MT4 cells by MTT assay; type: cell-based
Outline: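 Uninfected MT-4 cells (HTLV-1-carrying T4+ line) at 1.0×10^5 cells/mL in RPMI-1640/10% FBS, gentamycin, 2 mM L-glutamine, run in triplicate alongside infected cultures for 5 days at 37 °C, 5% CO2. Compounds were diluted from DMSO, final DMSO ≤0.5%. Read by MTT (1.5 h), formazan dissolved in acidic 2-propanol, A540/690. CC50 is the concentration reducing viability by 50%.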

[1] = tested on: Human immunodeficiency virus 1; experiment: Antiviral activity against HIV1 3B infected in human MT4 cells […] with HTLV1 assessed as reduction in virus induced cytopathicity measured 5 days post infection by MTT assay; type: functional, organism-based; settings: Human immunodeficiency virus 1, 3B, MT4, 120 h
Outline: (§1)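 MT-4 cells (HTLV-1-carrying human T cells; RPMI-1640, 10% FBS, 2 mM L-glutamine) infected with cell-free HIV-1 IIIB or HIV-2 ROD at 100 TCID50/mL for 1.5 h at 37 °C, then plated at 1.0×10^5 cells/mL with serial compound dilutions (DMSO stock, at most 0.5% DMSO final) in triplicate. Cultured 5 days at 37 °C. Virus-induced cytopathicity read by MTT. IC50 is the concentration giving 50% protection.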

[2] = tested on: Human immunodeficiency virus 2; experiment: Antiviral activity against HIV2 ROD infected in human MT4 cells assessed as reduction in virus induced cytopathicity measured 5 days post infection by MTT assay; type: functional, organism-based; settings: Human immunodeficiency virus 2, ISOLATE ROD, MT4, 120 h; outline: as §1
[3] = Selectivity index, ratio of CC50 for human MT4 cells to IC50 for HIV1 3B; type: functional
Outline: (§2)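 Uninfected MT-4 cells (1.0×10^5 cells/mL) were cultured for 5 days at 37 °C with compound in parallel with the infected cultures. Viability was read by MTT (1.5 h with MTT, formazan dissolved in acidic 2-propanol, absorbance at 540/690 nm). CC50 is the concentration reducing viability of uninfected cells by 50%. Index = CC50/IC50 against the HIV-1 IIIB or HIV-2 ROD MT-4 assay.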

[4] = Selectivity index, ratio of CC50 for human MT4 cells to IC50 for HIV2 ROD; type: functional; outline: as §2
Coxsackievirus B1 = experiment: Antiviral activity against Coxsackie virus B1 up to 100 ug/mL; type: functional, organism-based
Coxsackievirus B3 = experiment: Antiviral activity against Coxsackie virus B3 up to 100 ug/mL; type: functional, organism-based
Poliovirus 3 = experiment: Antiviral activity against Human poliovirus 3 up to 100 ug/mL; type: functional, organism-based
Human alphaherpesvirus 2 = experiment: Antiviral activity against HSV2; type: functional, organism-based
Influenza A virus [5] = experiment: Antiviral activity against influenza A virus H1N1 Taiwan up to 100 ug/mL; type: functional, organism-based
Influenza A virus [6] = experiment: Antiviral activity against Influenza A virus H3N2 Johannesburg up to 100 ug/mL; type: functional, organism-based
Influenza B virus = experiment: Antiviral activity against influenza B virus Panama up to 100 ug/mL; type: functional, organism-based
Feline coronavirus = experiment: Antiviral activity against Feline coronavirus WSU up to 100 ug/mL; type: functional, organism-based
[7] = tested on: Feline infectious peritonitis virus; experiment: Antiviral activity against Feline infectious peritonitis virus WSU up to 100 ug/mL; type: functional

Compound	CC50 (MT4)	IC50 [1]	IC50 [2]	Ratio CC50/IC50 [3]	Ratio CC50/IC50 [4]	inhibition (Coxsackievirus B1)	inhibition (Coxsackievirus B3)	inhibition (Poliovirus 3)	IC50 (Human alphaherpesvirus 2)	inhibition (Influenza A virus [5])	inhibition (Influenza A virus [6])	inhibition (Influenza B virus)	inhibition (Feline coronavirus)	inhibition [7]
Nc1ccn([C@H]2C=C[C@]3(CO)C[C@H]23)c(=O)n1	61.8 µg/mL (≈ 282 µM)	> 61.8 µg/mL	> 61.8 µg/mL	<1	<1	inactive	inactive	inactive	–	–	–	–	–	–
O=c1ccn([C@@H]2C=C[C@@]3(CO)C[C@@H]23)c(=O)[nH]1	–	> 100 µg/mL	–	–	–	inactive	inactive	inactive	–	–	–	–	–	–
Nc1nc(O)c2ncn([C@@H]3C=C[C@@]4(CO)C[C@@H]34)c2n1	> 100 µg/mL	> 100 µg/mL	> 100 µg/mL	–	–	inactive	inactive	inactive	–	–	–	–	–	–
Nc1ncnc2c1ncn2[C@@H]1C=C[C@@]2(CO)C[C@@H]12	–	> 100 µg/mL	> 100 µg/mL	–	–	inactive	inactive	inactive	–	–	–	–	–	–
Nc1ncnc2c1ncn2[C@H]1C=C[C@]2(CO)C[C@H]12	> 100 µg/mL	40.5 µg/mL (≈ 166 µM)	–	>2.47	–	inactive	inactive	inactive	–	–	–	–	–	–
Cc1cn([C@H]2C=C[C@]3(CO)C[C@H]23)c(=O)[nH]c1=O	8.558 µg/mL (≈ 36.5 µM)	0.033 µg/mL (≈ 0.141 µM)	0.112 µg/mL (≈ 0.478 µM)	263	76	inactive	inactive	inactive	–	–	–	–	–	–
O=c1[nH]cnc2c1ncn2[C@H]1CC[C@@H](CO)O1 [DIDANOSINE]	> 100 µg/mL	2.31 µg/mL (≈ 9.78 µM)	5.76 µg/mL (≈ 24.4 µM)	>43.29	>17.38	–	–	–	–	–	–	–	–	–
Nc1ccn([C@@H]2C=C[C@@]3(CO)C[C@@H]23)c(=O)n1	> 100 µg/mL	> 100 µg/mL	> 100 µg/mL	–	–	inactive	inactive	inactive	–	–	–	–	–	–
Cc1cn([C@@H]2C=C[C@@]3(CO)C[C@@H]23)c(=O)[nH]c1=O	> 100 µg/mL	1.18 µg/mL (≈ 5.02 µM)	2.27 µg/mL (≈ 9.69 µM)	>85.09	>44.05	inactive	inactive	inactive	59.2 µg/mL (≈ 253 µM)	inactive	inactive	inactive	inactive	inactive
Nc1ccn([C@H]2CC[C@@H](CO)O2)c(=O)n1 [ZALCITABINE]	10.66 µg/mL (≈ 50.5 µM)	0.043 µg/mL (≈ 0.204 µM)	0.04 µg/mL (≈ 0.189 µM)	248.73	266.7	–	–	–	–	–	–	–	–	–
O=c1nc(O)ccn1[C@H]1C=C[C@]2(CO)C[C@H]12	> 100 µg/mL	> 100 µg/mL	> 100 µg/mL	–	–	inactive	inactive	inactive	–	–	–	–	–	–
